Measurements from the RNAGym collection of RNA variant scans (doi:10.1126/science.aae0568).
This sample holds only a part of the variants without activity.

B1: tRNA (parent)
chain: GUUCCGUUGGCGUAAUGGUAACGCGUCUCCCUCCUAAGGAGAAGACUGCGGGUUCGAGUCCCGUACGGAACG

Variants of: B1
Assay: yeast fitness relative to wild type (ratio to wild type); higher = fitter; tRNA-Arg(CCU), competitive growth, 37 C, YPD
Procedure, shortened: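 Start and end populations of a pooled competition were compared by 100-nucleotide paired-end sequencing of gene amplicons. The Saccharomyces cerevisiae strains carried tRNA-Arg(CCU) gene variants at the native genomic locus, synthesised with a 3% per-site mutation rate at 69 sites, and competed in YPD at 37°C for 24 hours in six parallel replicates. Darwinian fitness relative to wild type was based on the change in genotype frequencies. Genotypes required ≥ 100 starting reads, and estimates < 0.5 were set to 0.5.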
Work on GUUCCGUUGGCGUAAUAGUAACGCGUCUCCCUCCUAAGGAGAAGACUGAGGGUUCGAGUCCCGUACGGAACG yielded a yeast fitness of 0.677.
In the case of GUUCCGUUGGCGUAAUAGUAACGCGUCUCCCUCAUAAGGGGAAGACUGCGGGUUCGAGUCCCGUAUGGAACG, the yeast fitness is reported as 0.524.
Variant GUUCCGUUGGCGUAAUAAUAACGCGUCUCCCUCCUAAGGAGCAGACUGCGGGUUCGAGUCUCGUACGGAACG has a yeast fitness of at most 0.5.
In the case of GUUCCGUUGGCGUAAUAGUAACGCGUCUCCCUCAUAAGGAGAAGACUGCGGGUUCGAGUCCCGUACGGAACG, the yeast fitness is reported as 0.595.
GUUCCGUUGGCGUAAUAGUAACGCGUCUCCCUCUUAAGGAGAAGACUGCGGGUUCGAGUCCCGUACGGAACG showed a yeast fitness of 0.573.
GUUCCGUUGGCGUAAUAGUAACGCGUCUCCCUCGUAAGGAGAAGACUGCGGGUUCGAGUCCCGUUCGGAACG gave a yeast fitness of at most 0.5.
Variant GUUCCGUUGGCGUAAUAGUAACGCGUCUCCCUUCUAAGGAGAAGACUGCGGGUUCGAGGCCCGUACGGAACG has a yeast fitness of 0.501.
For GUUCCGUUGGCGUAAUAGUAACGCGUCUCCCUCCUAAGGAGAAGAGUGCGGGUUCGAGUCCCGUACGGAUCG, the yeast fitness was 0.578.
GUUCCGUUGGCGUAAUAGUAACGCGUCUCCCUGCUAAGGAGAAGACUGCGGGUUCGAGUCCCGUACGGAACG showed a yeast fitness of at most 0.5.
In the case of GUUCCGUUGGCGUAAUAGUAACGCGUCUCCCUCAUAAGGAGAAGACUGCGGGUUCGAGUCCCGUAAGGAACG, the yeast fitness is reported as at most 0.5.
GUUCCGUUGGCGUAAUAGUAACGCGUCUCCCUCCUAAGGAGAAGACUGAGGGUACGAGUCCCGUACGGAACG showed a yeast fitness of 0.614.
Variant GUUCCGUUGGCGUAAUAGUAACGCGUCUCCCUCUUAAGGAGAAGACUGCGGGUUGGAGUCCCGUACGGAACG has a yeast fitness of 0.508.
Work on GUUCCGUUGGCGUAAUAGUAACGCGUCUCCCUCCUAAGGAGAAGACUGAGGCUUCAAGUCCCGUACGGGACG yielded a yeast fitness of at most 0.5.
For GUUCCGUUGGCGUAAUAGUAACGCGUCUCCCUCCUAAGGAGAAGACUGCGGGUUCGAGUGCCGUACAGAACG, the yeast fitness was at most 0.5.
GUUCCGUUGGCGUAAUAGUAACGCGUCUCCCUCCUAAGGAGAAGACUGCGGGUUCGAGUACCGUACGGAACG gave a yeast fitness of at most 0.5.
GUUCCGUUGGCGUAAUAGUAACGCGUCUCCCUCAUAAGGAGAAGACUGCGGGUUCGAGUCCCGUACGGACCG gave a yeast fitness of 0.631.
For GUUCCGUUGGCGUAAUAGUAACGCGUCUCCCUACUUAGGAAAAGACUACGGGUUCGAGUCCCGUACGGAACG, the yeast fitness was at most 0.5.
Variant GUUCCGUUGGCGUAAUAGUAACGCGUCUCCCUCCUAAGGAGAAGACUGUGGGUUCGAGUCCAGUACGGAACG has a yeast fitness of at most 0.5.
With GUUCCGUUGGCGUAAUAGUAACGCGUCUCCCUCUUAAGGAGUAGACUGCGCGUUCGAGUCCCGUAUGGAACG the yeast fitness was at most 0.5.
Work on GUUCCGUUGGCGUAAUAGUAACGCGUCUCCCUCCUAAGGAGAAGACUGCGGGUUCGAGUCCCGUAUGGAACG yielded a yeast fitness of 0.725.
Work on GUUCCGUUGGCGUAAUAGUAACGCGUCUCCCUCCUAAGGAGAAGAAUGCGGGUUCGAGUCGCGUACGGGACG yielded a yeast fitness of at most 0.5.
Work on GUUCCGUUGGCGUAAUAGUAACGCGUCUCCCUCCUAAGGAGAAGACUGCGGGUUCGAGUCUCGUACGGAACG yielded a yeast fitness of 0.924.
For GUUCCGUUGGCGUAAUAGUAACGCGUCUCCCUCCUAAGGAGAAGAUUGCGCGUUCGAGUCCCGUACGGAACG, the yeast fitness was 0.647.
Variant GUUCCGUUGGCGUAAUAGUAACGCGUCUCCUUCCCAAGGAGAAGACUGCGGGUUCAGGUCCCGUACGGAACG has a yeast fitness of at most 0.5.
Variant GUUCCGUUGGCGUAAUAGUAACGCGUCUCCCUCAUAAGGAGAAGACUGCGGGUUCGAGUCCGGUACGGAACG has a yeast fitness of at most 0.5.
With GUUCCGUUGGCGUAAUAGUAACGCGUCUCCCUCCUAAGGAGAAGACUGCGGGUUCGAGUAACGUACGGAACG the yeast fitness was at most 0.5.
GUUCCGUUGGCGUAAUAGUAACGCGUCUCCCUCCUAAGGAGAAGACUGCGGGUUCGAGUCACAUACGGAACG gave a yeast fitness of 0.66.
Work on GUUCCGUUGGCGUAAUAGUAACGCGUCUCCCUCAUAAGGAGAAGACUGCGGGUUGGAGUCCCGUACGGAACG yielded a yeast fitness of at most 0.5.
GUUCCGUUGGCGUAAUAGUAACGCGUCUCCCUCUUAAGGAGAAGACUGCGGGUUCGUGUCCCGCACGGAACG showed a yeast fitness of at most 0.5.
With GUUCCGUUGGCGUAAUAGUAACGCGUCUCCCUCCUAAGGAGAAGACUGCGGGUUGGAGUCCCGUACGGACCG the yeast fitness was at most 0.5.
Work on GUUCCGUUGGCGUAAUAGUAACGCGUCUCCCUCUUAAAGAGAAGACUGCGGGUUCGAGUCCCGUACGGAACG yielded a yeast fitness of 0.581.
Variant GUUCCGUUGGCGUAAUAGUAACGCGUCUCCCUCCUAAGGAGAAGAAUGCGGGUUCGAGUCCCGUGCGGAACG has a yeast fitness of at most 0.5.
For GUUCCGUUGGCGUAAUAGUAACGCGUCUCCCUCCUAAGGAGAAGACUGGGGGCUCGAGUCCCGUACGGAACG, the yeast fitness was at most 0.5.
For GUUCCGUUGGCGUAAUACUGACGCGUCUCCCUCCUAAGCAGAAGACUGCGGGUUCGAGUCCCGUACGGAACG, the yeast fitness was at most 0.5.
GUUCCGUUGGCGUAAUAAUAACGCGUCUCCCUCCUAAGGAGCAGACUGCGGGUUUGAGUCCCCUACGGAACG showed a yeast fitness of at most 0.5.
In the case of GUUCCGUUGGCGUAAUAGUAACGCGUCUCCCUCGUAAGGAGAAGACUGCGGGUUCGAGUCCCGUACUGAACG, the yeast fitness is reported as at most 0.5.
GUUCCGUUGGCGUAAUAAUCGCGCGUCUCCCUCCUAAGGAGAAGACUGCAGGUUGGAGUCCCGUACGGUACG gave a yeast fitness of 0.642.
GUUCCGUUGGCGUAAUAAUAACGCGCCUCCCUCCUAAGGAGCAGACUGCGGGUUUGAGUCCCGUACGGAACG showed a yeast fitness of at most 0.5.
